# Shown are actives, neighbours in structure and some others; about 2.3% of the full set was active somewhere.
# TRPC4 block: blocks the mouse TRPC4 cation channel; HEK293 TRPC4beta/mu-opioid, DAMGO-evoked Fluo4 calcium flux; hits give low values; B-score at 10 µM; 300,000 tested, 0.39% active; AID 2247;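 active = B-score over 3 SD under the library average, no early fluorescence shift, positive overall ratio signal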
#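 Signal: kinetic Fluo4 fluorescence imaging of calcium influx. Material: stable TRPC4beta/mu-opioid receptor HEK293 cells. Probe or stimulus: DAMGO in two steps, submaximal then maximal.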
# TRPC4 act: opens the mouse TRPC4 cation channel; Q9QUQ5; HEK293 TRPC4beta/mu-opioid, Fluo4 calcium fluorescence; hits give high values; B-score at 10 µM; 310,000 tested, 0.49% active; AID 2237;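 active = B-score above 5 SD of library B-scores, and initial fluorescence ratio not above library mean plus 5 SD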;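 also: positive B-score marks a calcium rise read as TRPC4 activation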
#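 Assay system: HEK293 cells stably co-expressing mouse TRPC4beta and mu-opioid receptor / Timing: Fluo4 dye loading 45 min at room temperature, 110 s recording / Signal: Fluo4 calcium-sensitive dye fluorescence, kinetic, 1 Hz baseline / Read-out: integrated baseline-normalised fluorescence ratio, converted to per-well B score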
# TRPC4 potent: allosterically enhances the mouse TRPC4 cation channel. Q9QUQ5. 310,000 tested, 0.42% active. B-score at 10 µM. HEK293 TRPC4beta/mu-opioid, DAMGO EC20, Fluo-4 Ca2+ flux; hits give high values;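 active = B-score of calcium response area above 5 SD of library B-scores, with initial fluorescence ratio within 5 SD of library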;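 also: B-score of integrated fluorescence ratio over time as area under calcium response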
# TRPC6 act: activates the mouse TRPC6 cation channel. Q61143. HEK293-TRPC6 membrane potential dye fluorescence; hits give high values. B-score at 10 µM. 310,000 tested, 0.13% active. AID 2550;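 active = B-score of the integrated fluorescence ratio above library mean plus 3 SD, and starting fluorescence ratio within library mean plus 5 SD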;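 also: higher score means more depolarization so channel activation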
# TRPC6 inh: blocks the mouse TRPC6 cation channel | HEK293-TRPC6, membrane potential dye, ACh-evoked depolarization; hits give low values | B-score at 10 µM | 310,000 tested, 1.1% active | AID 2553 | Q61143;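 active = B-score under library mean minus 3 SD, initial fluorescence not abnormally high, positive integrated signal ratio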;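 also: B-score derived from integrated fluorescence ratio over the kinetic read; more negative B-score means stronger inhibition of depolarization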
# Active calls of the source: *; i = inactive.
SMILES,TRPC4 block,TRPC4 act,TRPC4 potent,TRPC6 act,TRPC6 inh
CC(=O)O[C@]1(c2ccccc2)CCN(C)[C@H]2CCCC[C@@H]21,i,i,i,i,i
N[C@@H](Cc1c[nH]c2ccccc12)c1nnc(SCc2ccc(Cl)cc2)o1,i,i,i,i,i
CC(C)(C)c1cc([N+](=O)[O-])cc(C(C)(C)C)c1O,i,i,i,i,i
O=[N+]([O-])c1cc2c(cc1CNCCc1ccc3c(c1)OCO3)OCO2,-8*,90*,i,i,i
CCOC(=O)C1(CCc2ccccc2)CCN(Cc2cccc3cnccc23)CC1,i,i,i,i,i
CN(C)c1ccc(C2C3C=CC(C3)C2(C#N)C(=O)O)c(Br)c1 (stereo unspecified),i,i,i,i,i
CN1CCC2(O)OCCCC2C1 (stereo unspecified),i,i,i,i,i
CCCCCCn1c(=O)c(C(=O)Nc2ncccc2C)c(O)c2ccccc21,i,i,i,i,i
O=[N+]([O-])c1ccc(N2CCNCC2)c2ncccc12,i,69*,24*,i,-5.5*
CC(NCc1cccc(Cl)c1Cl)C(O)c1ccccc1 (stereo unspecified),i,i,i,i,i
Fc1ccc(CNCCc2c[nH]c3ccccc23)cc1,i,i,i,i,i
C[N+]1(C)[C@@H]2CC[C@H]1CC(OC(=O)C(CO)c1ccccc1)C2 (stereo partly specified),i,i,i,i,-7.1*
COc1nc2ccccc2c(=O)n1-c1ccc(C)cc1,i,i,i,i,i
Fc1ccccc1CN1CCN(c2ccc(Cl)cc2)CC1,i,i,i,i,i
COc1cccc(CNCCc2ccccc2)c1OC,i,i,i,i,i
CCC1=Nc2cc(C(=O)N3CCC4(CC3)OCCO4)ccc2Sc2ccc(C)cc21,-6*,i,i,i,i
C=CCn1c(O)c(C(CC)=Nc2ccc(N(C)C)cc2)c(=O)[nH]c1=O,i,i,i,i,i
Cc1c(N)c(C)c([N+](=O)[O-])c(C)c1[N+](=O)[O-],-6*,i,i,i,i
Cc1c(CCN)ccc2c1[nH]c1ccccc12,i,i,19*,i,i
COc1ccc(C2NCCc3[nH]cnc32)cc1 (stereo unspecified),i,175*,i,i,i
OC(CNCCc1c[nH]c2ccccc12)c1ccccc1 (stereo unspecified),i,i,i,i,i
Cc1cc(C)c(N=Cc2c(O)[nH]c(=O)[nH]c2=O)c(C)c1,i,i,i,i,i
COc1cc(CN=C(C)c2c(O)n(C3CCCCC3)c(=O)[nH]c2=O)cc(OC)c1,i,i,i,i,i
CC1Oc2cc3c(-c4c(O)cc(O)c5c(O)c6c(cc45)OC(C)C(C)C6=O)c(O)cc(O)c3c(O)c2C(=O)C1C (stereo unspecified),i,i,i,i,i
CNCC(=O)c1ccccc1,i,i,i,i,i
SMILES,TRPC4 block,TRPC4 act,TRPC4 potent,TRPC6 act,TRPC6 inh
CC(NS(C)(=O)=O)c1nnc2n1-c1ccc(Br)cc1C(c1ccccc1Cl)=NC2 (stereo unspecified),i,i,i,i,i
Cc1nn(Cc2ccc(Cl)cc2Cl)c(Cl)c1C(=O)Nc1ccc(OC(F)F)cc1,i,i,i,i,i
CCCCN1C(=O)NC(=O)C2(Cc3c(nc4c(C)cccn4c3=O)N3CCc4ccccc4C32)C1=O (stereo unspecified),i,i,19*,i,i
O=[N+]([O-])c1ccc(N2CCNCC2)cc1NCc1ccco1,i,i,i,i,i
CN[C@H]1C[C@H]2O[C@@](C)([C@H]1OC)n1c3ccccc3c3c4c(c5c6ccccc6n2c5c31)C(=O)NC4,i,i,27*,i,-5.8*
COc1ccccc1CC(=O)N1CCN(CCc2ccccc2)CC1,i,119*,i,i,i
O=c1[nH]c(=O)n(Cc2ccccc2Cl)c(O)c1/C=C1/C=CC=N1,i,i,i,i,i
CCCCN1C(=O)NC(=O)C2(Cc3c(nc4ccccn4c3=O)N3CCc4ccccc4C32)C1=O (stereo unspecified),i,i,57*,i,i
CCc1nccc2c1[nH]c1ccccc12,-6*,i,i,i,i
CN1CCN(c2c(N)c(=O)oc3ccccc23)CC1,i,i,10*,i,i
O=[N+]([O-])c1ccc(N2CCNCC2)cc1N1CCCCCC1,i,i,18*,i,i
CN1CCN(c2ccc([N+](=O)[O-])c(N)c2)CC1,i,i,10*,i,i
CCN(CC)C(=O)N[C@H]1C[C@@H]2c3cccc4[nH]cc(c34)C[C@H]2N(C)C1,i,83*,i,i,i
CCn1cc(CN2CCCC(C(=O)c3cccc(OC)c3)C2)c(C)n1 (stereo unspecified),i,53*,i,i,i
CSc1ncc(CN2CCCC(C(=O)c3ccccc3SC)C2)cn1 (stereo unspecified),i,i,i,i,i
COc1ccc(Cl)cc1C(=O)C1CCCN(Cc2cnc(C)s2)C1 (stereo unspecified),i,i,i,i,i
COc1ccc(OC)c(N2C(=O)/C(=C/c3ccco3)C(=O)NC2=S)c1,i,i,10*,i,i
CC(C)N1CCN(Cc2c[nH]c3ccccc23)CC1CCO (stereo unspecified),i,i,i,i,i
Cc1nn(C)cc1/C=C1/CC2C3CC=C4CC(O)CCC4(C)C3CCC2(C)C1=O (stereo unspecified),i,i,10*,i,i
CCC(=O)OC1(Cc2ccc(CC)cc2)CC(C)N(C)CC1C (stereo unspecified),-8*,48*,i,i,i
NCCCCCC(=O)OC1N=C(c2ccccc2Cl)c2cc(Br)ccc2NC1=O (stereo unspecified),i,i,i,i,i
CCN1CCN(Cc2cc(Br)ccc2O)CC1,i,i,23*,i,i
CC/C(=N\Nc1ccccc1)c1c(O)n(-c2ccccc2)c(=O)[nH]c1=O,i,i,i,i,i
Cc1cnc(NC(=O)CN2CCCCC2)s1,i,i,i,i,i
COc1ccc(C)cc1NC1=NC(C)(C)CS1,-6*,i,i,i,i
CC(=O)N1CCC(N2CCCC(C(=O)c3cccc(Cl)c3)C2)CC1 (stereo unspecified),i,i,i,i,-5.7*
O=C(COc1ccccc1)NCCc1cnc[nH]1,i,i,i,i,i
CN(C)C1(CNC(=O)Nc2ccc(Cl)c(Cl)c2)CCCCC1,i,91*,i,i,i

# High-throughput results: PubChem, Johns Hopkins Ion Channel Center
